ChEMBL document CHEMBL5625195, “Identification of novel tetrahydroquinoxaline derived phenyl ureas as modulators of the hepatitis B virus nucleocapsid assembly” (Eur J Med Chem, 2023)
Active and inactive are the calls of the source. The rule behind the calls is not given here.

Tests used:
Hepatitis B virus [1] = experiment: Antiviral activity against HBV infected in AML12HBV10 cells assessed as reduction viral replication incubated for 48 hrs; format: functional, organism-based; conditions: AML12HBV10, 48 h
How it was run: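 AML12HBV10 cells were seeded at 2 x 10^4 per well without tetracycline. After one day, 2-fold serial dilutions (10 μM to 0.08 μM) were applied for 48 h. Lysates were denatured, neutralized and dot-blotted, then hybridized with a 32P-labelled riboprobe specific for HBV minus-strand DNA and read by phosphorimager. EC50 was the concentration reducing HBV DNA by 50%.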

[2] = Cytotoxicity against mouse AML12 cells assessed as reduction in cell viability incubated for 48 hrs by MTT assay; format: toxicity, cell-based; conditions: AML12 cells
How it was run: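 Stable AML12HBV10 hepatocytes (AML12-derived), cultured without tetracycline, were exposed to 2-fold serial dilutions (50 μM to 1.56 μM) for 48 h. Viability was inspected microscopically and quantified by MTT. CC50 was the concentration lowering viability by 50%.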

Hepatitis B virus [3] = experiment: Antiviral activity against HBV infected in AML12HBV10 cells assessed as change in total viral RNA at 1 to 5 uM after 2 days by Northern blot hybridization; format: functional, organism-based; conditions: dose 1-5 µM, time 2.0 day
How it was run: (§1)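 AML12HBV10 cells in 24-well plates were kept with or without tetracycline for 24 h. Tet-maintained cells served as the no-pgRNA negative control. Cells were then mock (DMSO) or compound treated for 48 h. Total viral RNA and encapsidated pgRNA were read by Northern blot with rRNA as loading control. Core protein was read by Western blot (C-terminal 14-residue antibody, β-actin control), capsids by native particle gel assay, and replication intermediates by Southern blot.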

Hepatitis B virus [4] = experiment: Antiviral activity against HBV infected in AML12HBV10 cells assessed as change in core protein at 1 to 5 uM after 2 days by Northern blot hybridization; format: functional, organism-based; conditions: dose 1-5 µM, time 2.0 day; how it was run: as §1
Hepatitis B virus [5] = experiment: Antiviral activity against HBV infected in AML12HBV10 cells assessed as decrease in capsid assembly at 1 to 5 uM after 2 days by Northern blot hybridization; format: functional, organism-based; conditions: dose 1-5 µM, time 2.0 day
How it was run: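 AML12HBV10 cells (mouse hepatocyte line carrying tetracycline-inducible, envelope-deficient HBV genome) in 24-well plates. Tetracycline was removed for 24 h before treatment; tetracycline-maintained cells served as negative control. Cells were mock (DMSO) or compound treated for a further 48 h. Intracellular capsids and core-associated DNA were resolved by native agarose gel particle assay.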

Hepatitis B virus [6] = experiment: Antiviral activity against HBV infected in AML12HBV10 cells assessed as decrease in encapsidated pgRNA at 1 to 5 uM after 2 days by Northern blot hybridization; format: functional, organism-based; conditions: dose 1-5 µM, time 2.0 day
How it was run: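 AML12HBV10 cells were induced by tetracycline withdrawal for 24 h, then mock (DMSO) or compound treated for 48 h, with tetracycline-maintained cells as negative control. Encapsidated pgRNA was detected by Northern blot hybridization, using ribosomal RNA as loading control.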

Hepatitis B virus [7] = experiment: Antiviral activity against HBV infected in AML12HBV10 cells assessed as decrease in viral DNA replication at 1 to 5 uM after 2 days by Northern blot hybridization; format: functional, organism-based; conditions: dose 1-5 µM, time 2.0 day; how it was run: as §1
Hepatitis B virus [8] = experiment: Antiviral activity against HBV infected in HepDES19 cells assessed as reduction viral DNA incubated for 4 days by qPCR analysis; format: functional, organism-based; conditions: HepDES19, 96 h
How it was run: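 HepDES19 (HepG2-derived, tetracycline-inducible HBV) cells in 24-well plates, cultured without tetracycline for 2 days, then mock or serial 2-fold compound dilutions for 4 more days. Cytoplasmic HBV core DNA was extracted and quantified by qPCR. EC50 came from triplicate biological experiments by regression.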

[9] = Cytotoxicity against human HepDES19 cells assessed as reduction in cell viability incubated for 6 days by MTT assay; format: toxicity, cell-based; conditions: time 6 day
How it was run: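 Tetracycline-free HepDES19 cells in 96-well plates were exposed to […] serial dilutions (50 μM to 0.39 μM) for 6 days. Viability was checked by microscopy and measured by MTT. CC50 was the concentration reducing viability by 50%.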

O=C(Nc1cc(F)c(F)c(F)c1)N1CCN(C(=O)Nc2ccc(F)c(Cl)c2)c2ccccc21
EC50 (Hepatitis B virus [1]): 0.32 µM | CC50 at 48 h [2]: > 20 µM

O=C(Cc1ccc(F)c(Cl)c1)N1CCNc2ccccc21
EC50 (Hepatitis B virus [1]): > 10 µM | CC50 at 48 h [2]: > 20 µM

O=C(Nc1ccc(F)c(Cl)c1)N1CCN[C@H]2CCCC[C@H]21 (relative stereo)
EC50 (Hepatitis B virus [1]): > 10 µM | CC50 at 48 h [2]: > 100 µM

O=C(Nc1ccc(F)c(Cl)c1)N1CC(CN2CCC(F)(F)C2)Nc2ccccc21 (stereo not drawn)
EC50 (Hepatitis B virus [1]): 5.09 µM | CC50 at 48 h [2]: > 100 µM

O=C(Nc1ccc(F)c(Cl)c1)N1CCN(C(=O)Nc2ccc(F)c(Cl)c2)c2ccccc21
EC50 (Hepatitis B virus [1]): 1.01 µM | CC50 at 48 h [2]: > 12.5 µM | Activity (Hepatitis B virus [3]): inactive | Activity (Hepatitis B virus [4]): inactive | Activity (Hepatitis B virus [5]): Active | Activity (Hepatitis B virus [6]): Active | Activity (Hepatitis B virus [7]): Active

O=C1CN(C(=O)Nc2ccc(F)c(Cl)c2)c2ccccc2N1
EC50 (Hepatitis B virus [1]): > 10 µM | CC50 at 48 h [2]: > 50 µM

O=C(Nc1ccc(F)c(Cl)c1)N1CC(CN2CCC(F)(F)CC2)Nc2ccccc21 (stereo not drawn)
EC50 (Hepatitis B virus [1]): 4.32 µM | CC50 at 48 h [2]: > 100 µM

O=C(Nc1ccnc(Cl)c1)N1CCN(C(=O)Nc2ccc(F)c(Cl)c2)c2ccccc21
EC50 (Hepatitis B virus [1]): 1.11 µM | CC50 at 48 h [2]: > 20 µM

O=C(Nc1ccc(F)c(F)c1)N1c2ccccc2NCC1CN1CCC(F)(F)CC1 (stereo not drawn)
EC50 (Hepatitis B virus [1]): 0.39 µM | CC50 at 48 h [2]: > 50 µM

O=C(Nc1cccc(Cl)c1)N1c2ccccc2NCC1CN1CCC(F)(F)CC1 (stereo not drawn)
EC50 (Hepatitis B virus [1]): 0.35 µM | CC50 at 48 h [2]: > 50 µM

O=C(Nc1ccc(F)c(C(F)F)c1)N1CCNc2ccccc21
EC50 (Hepatitis B virus [1]): 0.19 µM | CC50 at 48 h [2]: > 20 µM

N#Cc1cc(NC(=O)N2c3ccccc3NCC2CN2CCC(F)(F)CC2)ccc1F (stereo not drawn)
EC50 (Hepatitis B virus [1]): 0.09 µM | CC50 at 48 h [2]: > 50 µM | EC50 (Hepatitis B virus [8]): 0.15 µM | CC50 at 144 h [9]: > 50 µM

CC(C)C1CNc2ccccc2N1C(=O)Nc1ccc(F)c(Cl)c1 (stereo not drawn)
EC50 (Hepatitis B virus [1]): 4.5 µM | CC50 at 48 h [2]: > 100 µM

O=C(Nc1cc(F)c(F)c(Cl)c1)N1CCNc2ccccc21
EC50 (Hepatitis B virus [1]): 0.93 µM | CC50 at 48 h [2]: > 100 µM

O=C(Nc1ccc(F)c(Cl)c1)N1CCCc2ccccc21
EC50 (Hepatitis B virus [1]): 1.55 µM | CC50 at 48 h [2]: > 100 µM

O=C(Nc1ccc(F)c(Cl)c1)N1CC(CN2CCC(F)(F)CC2)N(C(=O)Nc2ccc(F)c(Cl)c2)c2ccccc21 (stereo not drawn)
EC50 (Hepatitis B virus [1]): 1.61 µM | CC50 at 48 h [2]: > 100 µM

O=C(Nc1ccc(F)c(Cl)c1)N1CCc2cccnc21
EC50 (Hepatitis B virus [1]): > 10 µM | CC50 at 48 h [2]: > 25 µM

CC1CN(C(=O)Nc2ccc(F)c(Cl)c2)c2ccccc2N1 (stereo not drawn)
EC50 (Hepatitis B virus [1]): > 10 µM | CC50 at 48 h [2]: > 50 µM

Cc1cc(NC(=O)N2CCNc3ccccc32)ccc1F
EC50 (Hepatitis B virus [1]): 0.24 µM | CC50 at 48 h [2]: > 20 µM

O=C(Nc1ccc(F)c(C(F)(F)F)c1)N1c2ccccc2NCC1CN1CCC(F)(F)CC1 (stereo not drawn)
EC50 (Hepatitis B virus [1]): 0.34 µM | CC50 at 48 h [2]: 31.4 µM

O=C(Nc1ccc(F)c(Cl)c1)C1CCNc2ccccc21 (racemic)
EC50 (Hepatitis B virus [1]): > 10 µM | CC50 at 48 h [2]: > 100 µM

O=C(Nc1ccc(F)c(Cl)c1)N1c2ccccc2NCC1c1ccccc1 (stereo not drawn)
EC50 (Hepatitis B virus [1]): 0.78 µM | CC50 at 48 h [2]: > 50 µM

O=C(Nc1ccc(F)c(Cl)c1)N1CC(CN2CCC(F)(F)C2)N(C(=O)Nc2ccc(F)c(Cl)c2)c2ccccc21 (stereo not drawn)
EC50 (Hepatitis B virus [1]): 1.14 µM | CC50 at 48 h [2]: > 100 µM

N#Cc1cc(NC(=O)N2CCNc3ccccc32)ccc1F
EC50 (Hepatitis B virus [1]): 0.52 µM | CC50 at 48 h [2]: > 20 µM

O=C(Nc1cc(F)c(F)c(F)c1)N1c2ccccc2NCC1CN1CCC(F)(F)CC1 (stereo not drawn)
EC50 (Hepatitis B virus [1]): 0.29 µM | CC50 at 48 h [2]: > 50 µM

O=C(Nc1ccc(F)c(Cl)c1)N1c2ccccc2NCC1CN1CCC(F)(F)C1 (stereo not drawn)
EC50 (Hepatitis B virus [1]): 1.7 µM | CC50 at 48 h [2]: > 100 µM

O=C(Nc1ccc(F)c(Cl)c1)N1CCCCc2ccccc21
EC50 (Hepatitis B virus [1]): > 10 µM | CC50 at 48 h [2]: > 100 µM

O=C(Nc1ccc(F)c(Cl)c1)N1CC(CN2CCOCC2)N(C(=O)Nc2ccc(F)c(Cl)c2)c2ccccc21 (stereo not drawn)
EC50 (Hepatitis B virus [1]): 2.03 µM | CC50 at 48 h [2]: > 100 µM
